Reference: ChEMBL document CHEMBL1132156, “Synthesis and structure-activity relationships of potential anticancer agents: alkylcarbamates of 3-(9-acridinylamino)-5-hydroxymethylaniline” (J Med Chem, 1999)
pIC50: −log10 of the molar value. Values belong to the compound of their own block, whether it stands above or below them.

Key:
HL-60 [1] = experiment: In vitro growth inhibition against human leukemia HL-60 cell line; type: functional, cell-based
In short: (§1)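 HL-60 cells were seeded at 5×10^4 cells/mL in RPMI 1640 with 10% heat-inactivated FBS, penicillin and streptomycin, at 37 °C in 5% CO2. Cells were exposed for 72 h to six or seven drug concentrations, run in duplicate. Viability was read by XTT-tetrazolium microculture absorbance, and IC50 was derived from median-effect plot analysis.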

Mus musculus [2] = experiment: […] anticancer activity against B6D2F-1 mice bearing P388 leukemia measured by the average weight change(g) after day 7 at an intravenous dose of 22(mg/kg).; type: functional
In short: (§2)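 Male B6D2F1 mice (8 weeks old, 20–25 g) were implanted iv on day 0 with P388/0 ascites cells (0.2 mL; ascites:saline 1.10), which grew in the liver. Drug was given iv via the tail vein, Q2Dx5, on days 1, 3, 5, 7 and 9. Groups had 4–5 mice. Day 1 value is mean body weight; later days are weight change.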

Mus musculus [3] = experiment: […] anticancer activity against B6D2F-1 mice bearing P388 leukemia measured by the average weight change(g) after day 7 at an intravenous dose of 16(mg/kg).; type: functional; in short: as §2
Mus musculus [4] = experiment: […] anticancer activity against B6D2F-1 mice bearing P388 leukemia measured by the Average survival time(days) at an intravenous dose of 30(mg/kg).; type: functional
In short: (§3)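 Male B6D2F1 mice, 8 weeks old, 20–25 g. P388/0 ascites cells (0.2 mL, ascites:saline 1.10) were implanted iv on day 0, and the tumor grew in the liver. Drug was given iv by tail vein on days 1, 3, 5, 7 and 9 (Q2Dx5), with 4–5 mice per group. Survival time was scored as 8 a.m. (0.0), 1 p.m. (0.25) or 5 p.m. (0.5) deaths. %ILS was averaged against untreated controls, and toxic deaths were counted.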

Mus musculus [5] = experiment: […] anticancer activity against B6D2F-1 mice bearing P388 leukemia measured by the increase in lifespan at an intravenous dose of 30(mg/kg).; type: functional; in short: as §3
Mus musculus [6] = experiment: […] anticancer activity against 5 B6D2F-1 mice bearing P388 leukemia measured by the toxicity death at an intravenous dose of 16(mg/kg)..; type: organism-based; settings: in vivo; in short: as §3
HL-60 [7] = experiment: In vitro inhibition of human leukemic HL-60 cell growth in culture; type: functional, cell-based; in short: as §1
Mus musculus [8] = experiment: […] anticancer activity against B6D2F-1 mice bearing P388 leukemia measured by the average weight change(g) after day 9 at an intravenous dose of 30(mg/kg).; type: functional
In short: (§4)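 Male B6D2F1 mice (8 weeks old, 20–25 g) were implanted iv on day 0 with P388/0 ascites cells (0.2 mL; ascites:saline = 1.10). Tumor grew in the liver. Drug was given iv via the tail vein, Q2Dx5, on days 1, 3, 5, 7 and 9. Body weight was recorded on days 1, 7, 9 and 11 and reported as the average change (g).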

Mus musculus [9] = experiment: […] anticancer activity against 5 B6D2F-1 mice bearing P388 leukemia measured by the toxicity death at an intravenous dose of 22(mg/kg).; type: organism-based; settings: in vivo; in short: as §3
Mus musculus [10] = experiment: […] anticancer activity against 4 B6D2F-1 mice bearing P388 leukemia measured by the toxicity death at an intravenous dose of 30(mg/kg).; type: organism-based; settings: in vivo; in short: as §3
Mus musculus [11] = experiment: […] anticancer activity against B6D2F-1 mice bearing P388 leukemia measured by the Average survival time(days) at an intravenous dose of 22(mg/kg).; type: functional; in short: as §3
Mus musculus [12] = experiment: […] anticancer activity against B6D2F-1 mice bearing P388 leukemia measured by the increase in lifespan at an intravenous dose of 16(mg/kg)..; type: functional; in short: as §3
Mus musculus [13] = experiment: […] anticancer activity against B6D2F-1 mice bearing P388 leukemia measured by the average weight change(g) after day 11 at an intravenous dose of 30(mg/kg).; type: functional; in short: as §2
Mus musculus [14] = experiment: […] anticancer activity against B6D2F-1 mice bearing P388 leukemia measured by the increase in lifespan at an intravenous dose of 22(mg/kg).; type: functional; in short: as §3
Mus musculus [15] = experiment: […] anticancer activity against B6D2F-1 mice bearing P388 leukemia measured by the average weight change(g) after day 11 at an intravenous dose of 22(mg/kg).; type: functional; in short: as §2
Mus musculus [16] = experiment: […] anticancer activity against B6D2F-1 mice bearing P388 leukemia measured by the average weight change(g) after day 7 at an intravenous dose of 30(mg/kg).; type: functional; in short: as §4
Mus musculus [17] = experiment: […] anticancer activity against B6D2F-1 mice bearing P388 leukemia measured by the average survival time(days) at an intravenous dose of 16(mg/kg)..; type: functional; in short: as §3
Mus musculus [18] = experiment: […] anticancer activity against B6D2F-1 mice bearing P388 leukemia measured by the average body weight(g) after day 1 at an intravenous dose of 30(mg/kg).
Mus musculus [19] = experiment: […] anticancer activity against B6D2F-1 mice bearing P388 leukemia measured by the average body weight(g) after day 1 at an intravenous dose of 22(mg/kg).
Mus musculus [20] = experiment: […] anticancer activity against B6D2F-1 mice bearing P388 leukemia measured by the average weight change(g) after day 9 at an intravenous dose of 16(mg/kg).; type: functional; in short: as §4
Mus musculus [21] = experiment: […] anticancer activity against B6D2F-1 mice bearing P388 leukemia measured by the average weight change(g) after day 9 at an intravenous dose of 22(mg/kg).; type: functional; in short: as §4
Mus musculus [22] = experiment: […] anticancer activity against B6D2F-1 mice bearing P388 leukemia measured by the average body weight(g) after day 1 at an intravenous dose of 16(mg/kg).
Mus musculus [23] = experiment: […] anticancer activity against B6D2F-1 mice bearing P388 leukemia measured by the average weight change(g) after day 11 at an intravenous dose of 16(mg/kg).; type: functional; in short: as §2
Mus musculus [24] = experiment: […] anticancer activity against B6D2F-1 mice bearing P388 leukemia measured by the average weight change(g) after day 9 at an intravenous dose of 8(mg/kg).; type: functional; in short: as §4
Mus musculus [25] = experiment: […] anticancer activity against B6D2F-1 mice bearing P388 leukemia measured by the average weight change(g) after day 7 at an intravenous dose of 12(mg/kg).; type: functional; in short: as §2
Mus musculus [26] = experiment: […] anticancer activity against B6D2F-1 mice bearing P388 leukemia measured by the average body weight(g) after day 1 at an intravenous dose of 12(mg/kg).
Mus musculus [27] = experiment: […] anticancer activity against B6D2F-1 mice bearing P388 leukemia measured by the average body weight(g) after day 1 at an intravenous dose of 18(mg/kg).
Mus musculus [28] = experiment: […] anticancer activity against B6D2F-1 mice bearing P388 leukemia measured by the average weight change(g) after day 9 at an intravenous dose of 12(mg/kg).; type: functional; in short: as §4
Mus musculus [29] = experiment: […] anticancer activity against B6D2F-1 mice bearing P388 leukemia measured by the average survival time(day+/-SD) at an intravenous dose of 8(mg/kg)..; type: functional; in short: as §3
Mus musculus [30] = experiment: […] anticancer activity against B6D2F-1 mice bearing P388 leukemia measured by the Average survival time(day+/-SD) at an intravenous dose of 18(mg/kg).; type: functional; in short: as §3
Mus musculus [31] = experiment: […] anticancer activity against B6D2F-1 mice bearing P388 leukemia measured by the increase in lifespan(%) at an intravenous dose of 8(mg/kg)..; type: functional; in short: as §3
Mus musculus [32] = experiment: […] anticancer activity against B6D2F-1 mice bearing P388 leukemia measured by the average weight change(g) after day 11 at an intravenous dose of 12(mg/kg).; type: functional; in short: as §2
Mus musculus [33] = experiment: […] anticancer activity against B6D2F-1 mice bearing P388 leukemia measured by the average weight change(g) after day 7 at an intravenous dose of 8(mg/kg).; type: functional; in short: as §4
Mus musculus [34] = experiment: […] anticancer activity against B6D2F-1 mice bearing P388 leukemia measured by the increase in lifespan(%) at an intravenous dose of 18(mg/kg).; type: functional; in short: as §3
Mus musculus [35] = experiment: […] anticancer activity against B6D2F-1 mice bearing P388 leukemia measured by the average weight change(g) after day 7 at an intravenous dose of 18(mg/kg).; type: functional; in short: as §2
Mus musculus [36] = experiment: […] anticancer activity against B6D2F-1 mice bearing P388 leukemia measured by the Average survival time(day+/-SD) at an intravenous dose of 12(mg/kg).; type: functional; in short: as §3
Mus musculus [37] = experiment: […] anticancer activity against B6D2F-1 mice bearing P388 leukemia measured by the average body weight(g) after day 1 at an intravenous dose of 8(mg/kg).
Mus musculus [38] = experiment: […] anticancer activity against B6D2F-1 mice bearing P388 leukemia measured by the increase in lifespan(%) at an intravenous dose of 12(mg/kg).; type: functional; in short: as §3
Mus musculus [39] = experiment: […] anticancer activity against B6D2F-1 mice bearing P388 leukemia measured by the average weight change(g) after day 11 at an intravenous dose of 8(mg/kg).; type: functional; in short: as §2

pIC50 (HL-60 [1]): 8.64
Structure (SMILES): CCOC(=O)Nc1cc(CO)cc(Nc2c3cccc(C)c3nc3c(C(=O)NCCN(C)C)cccc23)c1

Structure (SMILES): Nc1cc(CO)cc(Nc2c3ccccc3nc3ccccc23)c1
Average weight change (Mus musculus [2]): -1.3 g | Average weight change (Mus musculus [3]): 0.8 g | Average survival (Mus musculus [4]): 21.8 days | Increase in life-span (Mus musculus [5]): 240% | Toxicity related death (Mus musculus [6]): 0 | pIC50 (HL-60 [7]): 7.57 | Average weight change (Mus musculus [8]): -0.1 g | Toxicity related death (Mus musculus [9]): 0 | Toxicity related death (Mus musculus [10]): 0 | Average survival (Mus musculus [11]): 21.1 days | Increase in life-span (Mus musculus [12]): 133% | Average weight change (Mus musculus [13]): -0.2 g | Increase in life-span (Mus musculus [14]): 230% | Average weight change (Mus musculus [15]): -2.8 g | Average weight change (Mus musculus [16]): 0.2 g | Average survival (Mus musculus [17]): 14.9 days | Body weight (Mus musculus [18]): 22.6 g | Body weight (Mus musculus [19]): 23.8 g | Average weight change (Mus musculus [20]): -0.5 g | Average weight change (Mus musculus [21]): -1.5 g | Body weight (Mus musculus [22]): 23.3 g | Average weight change (Mus musculus [23]): -2.1 g

Structure (SMILES): COc1cc(NS(C)(=O)=O)ccc1Nc1c2ccccc2nc2ccccc12 [AMSACRINE]
Average weight change (Mus musculus [24]): -2.1 g | Average weight change (Mus musculus [25]): -0.7 g | Body weight (Mus musculus [26]): 22.7 g | Body weight (Mus musculus [27]): 24.5 g | Average weight change (Mus musculus [28]): -1.4 g | Average survival (Mus musculus [29]): 12.2 days | Average survival (Mus musculus [30]): 7.6 days | Increase in life-span (Mus musculus [31]): 91% | Average weight change (Mus musculus [32]): -3.2 g | Average weight change (Mus musculus [33]): 0.1 g | Increase in life-span (Mus musculus [34]): 19% | Average weight change (Mus musculus [35]): -4.3 g | Average survival (Mus musculus [36]): 14.1 days | Body weight (Mus musculus [37]): 22.8 g | Increase in life-span (Mus musculus [38]): 120% | Average weight change (Mus musculus [39]): -3.8 g
